ChEMBL document CHEMBL2021907, “Amyrisins A-C, O-prenylated flavonoids from Amyris madrensis” (J Nat Prod, 2012)
Calls of active or inactive are those of the source. The rule behind the calls is not given here.

Legend:
[1] = system: PC-3; test: Cytotoxicity against human PC3 cells at 50 uM after 48 hrs by SRB assay; format: functional, cell-based
Outline: (§1)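 SRB assay over 48 h, with a concentration range up to 50 μM, in cells pre-plated at set densities. PC-3 cells were grown in RPMI 1640 with 10% FBS and 50 µg/mL gentamicin. DU 145 cells were grown in Richter's IMEM with 10% FBS and 25 µg/mL gentamicin. The IC50 is the 50% growth-inhibition concentration, averaged over two independent triplicate experiments.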

[2] = species on record: Homo sapiens; test: Disruption of microtubules in human MDA-MB-435 after 1 hr by immunoblotting technique
[3] = system: PC-3; test: Cytotoxicity against human PC3 cells after 48 hrs by SRB assay; format: functional, cell-based; conditions: PC-3, 48 h; outline: as §1
[4] = system: DU-145; test: Cytotoxicity against human DU145 cells after 48 hrs by SRB assay; format: functional, cell-based; conditions: DU-145, 48 h; outline: as §1
[5] = system: PC-3; test: Effect on cell cycle distribution in human PC3 cells at 50 uM after 18 hrs by flow cytometry; format: functional, cell-based

| Activity [2] | Compound | Activity [1] | IC50 [3] [µM] | IC50 [4] [µM] | Activity [5] |
| --- | --- | --- | --- | --- | --- |
| inactive | COc1c(O)cc2oc(-c3ccc(OCC=C(C)C)cc3)cc(=O)c2c1O | inactive |  |  |  |
| inactive | COc1cc(-c2cc(=O)c3c(O)c(OC)c(O)cc3o2)ccc1OCC=C(C)C [AMYRISIN C] |  | 23 | 23 | inactive |
| inactive | C=C(C)C(O)COc1ccc(-c2cc(=O)c3c(O)c(OC)c(O)cc3o2)cc1 (stereo unspecified) [AMYRISIN B] |  | 17.5 | 17.5 |  |

| Compound | Activity [2] | Activity [1] | IC50 [3] [µM] | IC50 [4] [µM] | Activity [5] |
| --- | --- | --- | --- | --- | --- |
| O=C1OC[C@@H]2Cc3cc4c(cc3[C@@H](c3ccc5c(c3)OCO5)[C@@H]12)OCO4 [POLYGAMAIN] | Active |  | 0.0706 |  |  |
